In ChEMBL document CHEMBL4004817, “Constituents of the Rhizomes of Boesenbergia pandurata and Their Antiausterity Activities against the PANC-1 Human Pancreatic Cancer Line” (J Nat Prod, 2017):
The source made the active and inactive calls. No cut-off for these calls is given here.

Tests used:
PANC-1 [1] = assay: Antiausteritic activity against human PANC1 cells in nutrient-deprived medium measured after 24 hrs by WST8 assay; assay type: functional
Procedure, shortened: (§1)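 Human pancreatic cancer cells were seeded at 1.5 × 10^4/well in DMEM for 24 h at 37 °C under 5% CO2. After two PBS washes, cells received serially diluted samples in DMEM (nutrient-rich) or NDM (pH 7.4), with a control and blank on each plate. After 24 h, cells were washed and given DMEM with 10% WST-8 for 3 h, then A450 was read. Viability (mean of three wells) = (sample − blank)/(control − blank) × 100. For NDM, PC50 is the concentration killing 50% of cells preferentially. Arctigenin was the positive control.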

PANC-1 [2] = assay: Cytotoxicity against human PANC1 cells in DMEM measured after 24 hrs by WST8 assay; assay type: cell-based; conditions: panc-1, 24 h; procedure, shortened: as §1
PANC-1 [3] = assay: Antiausteritic activity against human PANC1 cells in nutrient-deprived medium assessed as changes in cell morphology by measuring increase in round appearance at 1.5 uM after 24 hrs by ethidium bromide/acridine orange staining based fluorescence imaging method; assay type: functional
Procedure, shortened: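 PANC-1 cells were seeded at 6 × 10^4/well in DMEM and held 24 h at 37 °C under 5% CO2. They were washed twice with PBS, then switched to NDM alone (control) or with compound at 1.5 μM for 24 h. EB/AO reagent was added for 5 min, and cells were imaged under fluorescence and phase contrast (20×). Green AO marks live cells; red EB marks dead cells.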

| Structure (SMILES) | PC50 (PANC-1 [1]) [µM] | Activity (PANC-1 [2]) | Activity (PANC-1 [3]) |
| --- | --- | --- | --- |
| COc1cc(O)c(C(=O)[C@@H]2[C@H](C/C=C(\C)CO)C(C)=CC[C@H]2c2ccccc2)c(O)c1 | 6.3 | Non-Toxic | – |
| CC(C)=CC[C@@H]1C(C)=CC[C@@H](c2ccccc2)[C@@H]1C(=O)c1c(O)cc(O)cc1O [4-HYDROXYPANDURATIN A] | 3.1 | Non-Toxic | – |
| COc1cc(O)c(C(=O)[C@@H]2CC=C(C)[C@@H](/C=C/C(C)(C)O)[C@H]2c2ccccc2)c(O)c1 | 3.3 | Non-Toxic | – |
| COc1cc(O)c(C(=O)[C@@H]2[C@@H](CC=C(C)C)C(C)=CC[C@H]2c2ccccc2)c(O)c1 | 7.2 | Non-Toxic | – |
| C=C(C)C(O)C[C@@H]1C(C)=CC[C@@H](c2ccccc2)[C@@H]1C(=O)c1c(O)cc(OC)cc1O (some centres not stated) | 18.1 | Non-Toxic | – |
| COc1cc(O)c(C(=O)[C@@H]2[C@H](CC=C(C)C)C(C)=CC[C@H]2c2ccccc2)c(O)c1 [PANDURATIN A] | 7.8 | Non-Toxic | – |
| COc1cc(C[C@H]2C(=O)OC[C@@H]2Cc2ccc(OC)c(OC)c2)ccc1O [ARCTIGENIN] | 0.83 | – | – |
| COc1cc(O)cc(O)c1C(=O)[C@@H]1[C@H](/C=C/C(C)(C)OC)C(C)=CC[C@H]1c1ccccc1 | 10.5 | Non-Toxic | – |
| COc1cc(O)c(C(=O)[C@@H]2CC=C(CCC=C(C)C)C[C@H]2c2ccccc2)c(O)c1 | 0.84 | Non-Toxic | Active |
| COc1cc(O)cc(O)c1C(=O)[C@@H]1[C@H](CC=C(C)C)C(C)=CC[C@H]1c1ccccc1 | 2.8 | Non-Toxic | – |
| COc1cc(O)c(C(=O)[C@@H]2CC=C(C)[C@H](CC=C(C)C)[C@H]2c2ccccc2)c(O)c1 | 7.8 | Non-Toxic | – |
| COc1cc(O)c(C(=O)[C@@H]2CC=C(C)[C@@H](CC=C(C)C)[C@H]2c2ccccc2)c(O)c1 [(-)-NICOLAIOIDESIN B] | 2.1 | Non-Toxic | – |
| CC(C)=CC[C@H]1C(C)=CC[C@@H](c2ccccc2)[C@@H]1C(=O)c1c(O)cc(O)cc1O | 5.8 | Non-Toxic | – |
| COc1cc(O)cc(O)c1C(=O)[C@@H]1CC=C(C)[C@@H](CC=C(C)C)[C@H]1c1ccccc1 | 1 | Non-Toxic | – |
| COc1cc(O)c(C(=O)[C@@H]2[C@H](/C=C/C(C)(C)O)C(C)=CC[C@H]2c2ccccc2)c(O)c1 | 6.6 | Non-Toxic | – |
| COc1cc(O)cc(O)c1C(=O)[C@@H]1CC=C(C)[C@H](CC=C(C)C)[C@H]1c1ccccc1 | 7.4 | Non-Toxic | – |
